# Hits are enriched below; roughly 3.9% of the tested compounds scored in any of these assays.
# CHO parental Ca: counter-screen: ATP calcium response change in parental CHO cells; parental CHO-K1, ATP-induced calcium, Fluo-8 fluorescence; inhibition, % at 5.6 µM; 330,000 tested, 0.63% active; AID 463079;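 active = inhibition above that plate's mean sample inhibition plus 3 SD, cut at about 26% in these data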
#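 Measured by: calcium-sensitive Fluo-8 fluorescence / Test system: CHO parental line / Controls: ATP-challenged DMSO wells low, unchallenged DMSO wells high / Measure: % inhibition / Compound: single nominal dose of 5.6 µM per compound / Replicates: single well per compound, no replicates / Reagent: ATP as calcium-mobilizing challenge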
# OX1R antag-1: blocks the human orexin 1 receptor; O43613; CHO/OX1R cells, Fluo-8 calcium fluorescence, orexin A; inhibition, % at 5 µM; 330,000 tested, 0.43% active;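 active = inhibition above its plate's threshold, mean inhibition of all tested compounds on the plate plus 3 SD, cut at about 37% in these data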
# TAAR1 ag: agonists of human TAAR1; AID 624467; 360,000 tested, 0.99% active; activation, % at 3 µM; Q96RJ0; CHO RD-HGA16 TAAR1, Fluo-8 calcium fluorescence; vehicle wells 0%, saturating PEA agonist 100%;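 active = activation above the mean activation of all test compounds in the run plus 3 SD, cut at about 38% in these data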
# Target sequence (Q96RJ0 whole entry, looked up): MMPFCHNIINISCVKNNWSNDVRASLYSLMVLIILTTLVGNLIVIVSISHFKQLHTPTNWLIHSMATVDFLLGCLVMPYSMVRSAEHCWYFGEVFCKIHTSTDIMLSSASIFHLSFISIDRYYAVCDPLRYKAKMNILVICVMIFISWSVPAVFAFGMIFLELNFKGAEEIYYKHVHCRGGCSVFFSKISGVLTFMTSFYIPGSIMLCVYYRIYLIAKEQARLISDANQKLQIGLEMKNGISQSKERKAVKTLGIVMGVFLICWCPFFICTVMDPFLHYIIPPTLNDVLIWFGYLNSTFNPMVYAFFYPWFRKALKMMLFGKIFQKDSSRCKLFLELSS
#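 System: CHO-derived RD-HGA16 cells with stable Gα16 and human TAAR1. Times: 17-24 h plating, Fluo-8 75 min 37 °C, 30 min RT. Measured by: calcium-sensitive Fluo-8 signal, excitation 470-495, emission 515-575 nm. Read-out basis: % activation relative to PEA EC100 response. Control set: DMSO and PEA EC100. Repeats: no replicates (n 1).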
# OX1R antag-2: blocks the human orexin 1 receptor; OX1R-expressing cells, FRET antagonist read-out; inhibition, % at 6.6 µM; 330,000 tested, 1.8% active; AID 485270; in the data active = inhibition mostly above about 38%, no sharp cut-off; inactive = mostly below about 40%
# TAAR1 antag: antagonists of human TAAR1 | CHO RD-HGA16 TAAR1, Fluo-8 calcium fluorescence, antagonist | inhibition, % at 3 µM | 360,000 tested, 1.5% active | Q96RJ0 | AID 624466;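 active = inhibition above a per-plate cutoff, the mean inhibition of test compounds on that plate plus 3 SD, cut at about 49% in these data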
#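 Assay system: CHO-derived RD-HGA16 cells stably expressing human TAAR1 plus Gα16. Timing: 140 s kinetic read after compound, 140 s after agonist. Technique: kinetic Fluo-8 calcium fluorescence measurement. Measure: % inhibition of agonist calcium response.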
# OX1R HTRF conf: confirmation of human orexin 1 receptor antagonists, HTRF format; AID 492964; inhibition, % at 6.6 µM; OX1R-expressing cells, HTRF antagonist assay; 1,800 tested, 49% active; shares compounds with OX1R antag-2; in the data active = inhibition above about 55%;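 also: CHO cells expressing OX1R stimulated with orexin A at about EC80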
# CHO-K1 HTRF: counter-screen: parental CHO-K1 HTRF response. shares compounds with OX1R antag-2. parental CHO-K1 cells, HTRF counterscreen. inhibition, % at 6.6 µM. 1,800 tested, 48% active; in the data active = inhibition above about 17%
# A number is an active result; i = inactive; nt = not tested or not shown.
SMILES,CHO parental Ca,OX1R antag-1,TAAR1 ag,OX1R antag-2,TAAR1 antag,OX1R HTRF conf,CHO-K1 HTRF
[O-][n+]1c2ccccc2[n+]([O-])c2cc(O)ccc21,i,i,i,92,i,63,111
O=c1/c(=C/c2ccc([N+](=O)[O-])cc2)sc2n1CCCN=2,i,i,i,169,i,61,84
CN(C1CCCCC1)S(=O)(=O)c1ccc2c(c1)c(=O)c(C(=O)O)cn2C,nt,nt,i,nt,i,nt,nt
O=C(Nc1nc2nc(-c3ccccc3)cc(-c3ccccc3)n2n1)c1ccco1,i,i,i,80,i,i,i
O=C1c2ccccc2C(=O)c2c1cccc2N1CCOCC1,i,i,i,81,i,i,34
CCOC(=O)C1CCN(C(=O)COc2ccc(S(=O)(=O)N3CCCC3)cc2C)CC1,i,i,i,i,i,nt,nt
Cc1ccccc1N=C1NN=C(c2ccccc2F)CS1,i,i,i,i,i,nt,nt
O=C1c2ccccc2C(=O)N1c1ccc(Cl)cc1,i,i,nt,i,nt,nt,nt
O=C1NC2(Nc3ccccc31)C(=O)Nc1ccccc12 (stereo unspecified),i,i,i,80,i,i,i
O=C(Nc1ccc(C(=O)N2CCOCC2)cc1)c1ccccc1Cl,nt,nt,i,nt,i,nt,nt
COC(=O)CSC1=C(C#N)C(c2ccc3c(c2)OCO3)C2=C(CCCC2=O)N1 (stereo unspecified),i,i,nt,i,nt,nt,nt
Cn1cc(Br)c(C(=O)Nc2sc3c(c2C(N)=O)CCC3)n1,i,i,i,79,i,i,i
CCCOC(c1ccccc1)(c1ccc(C(F)(F)F)cc1)C(Oc1nc(C)cc(C)n1)C(=O)O (stereo unspecified),i,i,i,i,i,nt,nt
C[C@@H]1O[C@H](CCc2cccc(Cl)c2)CC2=C1C(=O)OC(C)(C)O2,nt,nt,i,nt,i,nt,nt
CCNc1c(C(=O)O)ccc2c1C(=O)c1ccccc1C2=O,i,i,i,97,i,i,18
Cc1cc(N=NC(=O)c2ccccc2O)c2ccccc2c1O,i,i,i,120,i,94,48
CN(CCO)C1=NS(=O)(=O)c2cc([N+](=O)[O-])ccc21,i,i,i,95.1,i,66.3,93.9
O=C(Nc1ccc(-c2csc(Nc3ccc(Cl)cc3)n2)cc1)c1cccc(C(F)(F)F)c1,i,i,i,i,i,nt,nt
CC(=O)N(/N=C1\Sc2ccccc2C1=O)c1cccc(C)c1,i,i,i,105,i,i,i
CC1CCC(NC(=O)c2cccc(S(=O)(=O)N3CCN(c4ccccc4)CC3)c2)CC1 (stereo unspecified),i,i,i,i,i,nt,nt
C[C@H](CO)N1C[C@H](C)[C@@H](CN(C)C(=O)Nc2ccc(F)cc2)Oc2ncc(-c3ccc(F)cc3)cc2C1=O,nt,nt,i,nt,i,nt,nt
O=C(Cn1cnc2cc([N+](=O)[O-])ccc2c1=O)NCc1ccccc1,i,i,i,95.3,i,54.9,61.9
O=C(CN1CCCCCC1)Nc1ccc([N+](=O)[O-])cc1Cl,i,i,i,i,i,nt,nt
Cc1cccc(-n2nc([N+](=O)[O-])c(=NC3CCN(Cc4ccccc4)CC3)n2O)c1,i,i,i,83,i,i,42
COc1ccc(/C=N/N2C(=O)c3ccccc3C2=O)cc1,i,i,i,i,i,nt,nt
SMILES,CHO parental Ca,OX1R antag-1,TAAR1 ag,OX1R antag-2,TAAR1 antag,OX1R HTRF conf,CHO-K1 HTRF
COc1ccccc1C(=O)COC(=O)c1ccccc1O,i,i,i,i,i,nt,nt
O=P(c1ccccc1)(c1ccccc1)c1ccccc1C(Br)Br,nt,nt,i,nt,i,nt,nt
Nc1c([N+](=O)[O-])cnnc1-c1ccccc1,i,i,i,80.1,i,93.1,100.6
C#CCNC(=O)C[C@@H]1C[C@@]2(C(=O)OCC)CCCC=C2N(CCC2=CCCCC2)C1=O,nt,nt,i,nt,i,nt,nt
CCOC(=O)N1CCN(S(=O)(=O)c2cccc3nsnc23)CC1,i,i,i,82,i,i,39
CCN1CCN(C2=C(NS(=O)(=O)c3ccc(NC(C)=O)cc3)C(=O)c3ccccc3C2=O)CC1,i,i,i,94.3,i,59.4,104.1
N#CCSc1nc(-c2ccccc2)nc2ccccc12,i,i,i,94,i,89,i
CCOc1ccc(NC(=O)CCN2CCCCC2)cc1,i,i,i,i,i,nt,nt
CN(C(=O)c1cccc(NC(=O)Cc2cccc(NC(=O)C3CCCN(C(=O)C4CCC4)C3)c2)c1)C1CCC1 (stereo unspecified),nt,nt,i,nt,i,nt,nt
COC(=O)c1sccc1NC(=O)COc1ccccc1Cl,i,i,i,79,i,56,i
COc1ccccc1NC(=O)CSc1nc2nc(C)cc(C)c2c(=O)[nH]1,i,i,i,i,i,nt,nt
COc1ccc2cc3c(N)c(C(=O)N4CCCC4)sc3nc2c1,i,i,i,98,i,89,i
N#Cc1ncc(-c2ccc3c(c2)OCCOCCOCCOCCOCCO3)nc1C#N,i,i,i,109,i,i,i
CCOC(=O)C1CCN(C2=C(NS(=O)(=O)c3ccc(Cl)cc3)C(=O)c3ccccc3C2=O)CC1,i,i,i,114.0,i,118.7,42.2
O=C(CCC(=O)NNC(=O)c1ccc([N+](=O)[O-])cc1)NCc1ccccc1,i,i,i,90.7,i,i,39.1
O=C(CN(C1CCCCC1)S(=O)(=O)c1ccccc1)N1CCCC1,i,i,i,i,i,nt,nt
CC(=O)N1CCn2c3c(c(=O)c4cc(C)ccc42)CCC31 (stereo unspecified),i,i,i,82,i,i,i
NS(=O)(=O)c1cccc(NC(=O)COC(=O)c2ccccc2C(=O)c2ccccc2)c1,i,i,i,i,i,nt,nt
O=[N+]([O-])c1ccc(C[n+]2cccc3ccc4cccnc4c32)cc1,i,i,i,137.5,i,i,56.3
CCCC(=O)Nc1ccc2c(c1)C(=O)N(C)C[C@@H](OC)[C@H](C)CN(Cc1ccc(-c3ccccn3)cc1)[C@@H](C)CO2,nt,nt,i,nt,i,nt,nt
CC(=O)Nc1c2c3c(cccc3n(C)c1=O)C(=O)c1ccccc1-2,i,i,i,154,i,i,65
Cc1cccn2c(=O)c3cc(C#N)c(=NC(=O)c4ccccc4)n(Cc4ccco4)c3nc12,i,i,i,88,i,i,41
COc1cccc(NC(=O)COC(=O)/C=C/c2c(C)nn(-c3ccccc3)c2C)c1,i,i,i,i,i,nt,nt
O=S1(=O)CCN(C2CC2)CC1,nt,nt,i,nt,i,nt,nt
COc1cccc(CN(C)C(=O)c2ccc(S(=O)(=O)Nc3cccc(C)c3C)cc2)c1OC,nt,nt,i,nt,i,nt,nt
CCOC(=O)c1oc2ccccc2c1COC(=O)CNC(=O)c1cc(OC)c(OC)c(OC)c1,i,i,i,i,i,nt,nt
